{
  "source": "ChEMBL document CHEMBL1121751",
  "about": "“Inhibition of thymidylate synthetase by 5-alkynyl-2'-deoxyuridylates” (J Med Chem, 1981)",
  "key": {"Mus musculus": {"species_on_record": "Mus musculus", "test": "Effect on mutant line lacking dThd kinase (S49/TK at 0.1 mM; No effect", "assay_type": "functional"}, "[1]": {"test": "Compound was tested for cytotoxicity against Wild-type S49 cells", "assay_type": "functional, cell-based", "conditions": "Mus musculus"}, "[2]": {"test": "Compound was tested for cytotoxicity towards (Wild-type and TK-) S49 cells at 0.1 mM; Not cytotoxic", "assay_type": "cell-based", "conditions": "mouse, s49, 100 µM"}, "Thymidylate synthase": {"molecular_target": "T1, Thymidylate synthase (Lactobacillus casei, UniProt P00469)", "T1 sequence (P00469 whole entry)": "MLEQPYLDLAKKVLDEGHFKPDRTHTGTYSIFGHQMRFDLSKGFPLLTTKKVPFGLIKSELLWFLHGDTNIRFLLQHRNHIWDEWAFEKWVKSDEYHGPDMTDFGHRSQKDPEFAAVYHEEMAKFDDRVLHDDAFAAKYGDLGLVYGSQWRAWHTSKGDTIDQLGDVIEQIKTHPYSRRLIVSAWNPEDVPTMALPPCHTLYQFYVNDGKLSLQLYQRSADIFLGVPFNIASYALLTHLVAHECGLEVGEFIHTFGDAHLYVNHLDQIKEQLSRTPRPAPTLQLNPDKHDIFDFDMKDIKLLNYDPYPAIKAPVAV", "test": "The compound was evaluated for the inhibition of dTMP synthetase from Lactobacillus casei", "design": "species or system Lacticaseibacillus casei", "method_in_brief": "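dTMP synthetase came from a methotrexate-resistant strain of Lactobacillus casei and was purified. Activity was measured by a reported procedure in standard assay buffer. For time-dependent inactivation, enzyme was preincubated with nucleotide, with or without 0.1 mM CH₂-H₄folate, for up to 2 h. Aliquots were then diluted 10-fold into buffer containing 0.84 mM dUMP and 0.1 mM CH₂-H₄folate, and initial velocity was recorded.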"}, "[3]": {"test": "Effective concentration to inhibit the growth of Wild-type S49 cells", "assay_type": "functional, cell-based", "conditions": "Mus musculus", "method_in_brief": "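Growth-inhibition assay run by a previously reported procedure on wild-type S49 cells, with a thymidine kinase-deficient S49/TK⁻ line tested alongside. The 5-alkynyl-2'-deoxyuridine nucleosides were tested up to 0.1 mM. EC₅₀ is the concentration giving half-maximal growth inhibition.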"}},
  "note": "pEC50, pKi: −log10 of the molar value. Calls of active or inactive are those of the source. The rule behind the calls is not given here.",
  "data": [
    {"smiles": "O=c1[nH]c(=O)n([C@H]2C[C@H](O)[C@@H](CO)O2)cc1C#CCCO", "values": [
      {"measurement": "Effect", "setting": "Mus musculus", "value": "inactive"},
      {"measurement": "pEC50", "setting": "[1]", "value": 4.15}
    ]},
    {"smiles": "CCCCC#Cc1cn([C@H]2C[C@H](O)[C@@H](CO)O2)c(=O)[nH]c1=O", "values": [
      {"measurement": "Cytotoxicity", "setting": "[2]", "value": "Non-toxic"}
    ]},
    {"smiles": "C#Cc1cn([C@H]2C[C@H](O)[C@@H](COP(=O)(O)O)O2)c(=O)[nH]c1=O", "values": [
      {"measurement": "pKi", "setting": "Thymidylate synthase", "value": 7.00}
    ]},
    {"smiles": "O=c1[nH]c(=O)n([C@H]2C[C@H](O)[C@@H](COP(=O)(O)O)O2)cc1C#Cc1ccccc1", "values": [
      {"measurement": "pKi", "setting": "Thymidylate synthase", "value": 5.70}
    ]},
    {"smiles": "O=c1[nH]c(=O)n([C@H]2C[C@H](O)[C@@H](CO)O2)cc1C#Cc1ccccc1", "values": [
      {"measurement": "Cytotoxicity", "setting": "[2]", "value": "Non-toxic"}
    ]},
    {"smiles": "O=c1[nH]c(=O)n([C@H]2C[C@H](O)[C@@H](COP(=O)(O)O)O2)cc1C#CCO", "values": [
      {"measurement": "pKi", "setting": "Thymidylate synthase", "value": 5.52}
    ]},
    {"smiles": "CCCCC#Cc1cn([C@H]2C[C@H](O)[C@@H](COP(=O)(O)O)O2)c(=O)[nH]c1=O", "values": [
      {"measurement": "pKi", "setting": "Thymidylate synthase", "value": 5.59}
    ]},
    {"smiles": "O=c1[nH]c(=O)n([C@H]2C[C@H](O)[C@@H](COP(=O)(O)O)O2)cc1Cl", "values": [
      {"measurement": "pKi", "setting": "Thymidylate synthase", "value": 6.70}
    ]},
    {"smiles": "C#Cc1cn([C@H]2C[C@H](O)[C@@H](CO)O2)c(=O)[nH]c1=O", "values": [
      {"measurement": "Effect", "setting": "Mus musculus", "value": "inactive"},
      {"measurement": "pEC50", "setting": "[3]", "value": 6.92}
    ]},
    {"smiles": "O=c1[nH]c(=O)n([C@H]2C[C@H](O)[C@@H](CO)O2)cc1C#CCO", "values": [
      {"measurement": "Cytotoxicity", "setting": "[2]", "value": "Non-toxic"}
    ]},
    {"smiles": "O=c1[nH]c(=O)n([C@H]2C[C@H](O)[C@@H](COP(=O)(O)O)O2)cc1C#CCCO", "values": [
      {"measurement": "pKi", "setting": "Thymidylate synthase", "value": 5.72}
    ]}
  ]
}
